From ChEMBL document CHEMBL1126589, “Substituted 3-(phenylmethyl)-1H-indole-5-carboxamides and 1-(phenylmethyl)indole-6-carboxamides as potent, selective, orally active antagonists of the peptidoleukotrienes” (J Med Chem, 1993) come the findings set out here.

The target in assay [1] is T1, Cysteinyl leukotriene receptor 1 (Cavia porcellus, UniProt Q2NNR5).
T1 sequence (Q2NNR5 whole entry): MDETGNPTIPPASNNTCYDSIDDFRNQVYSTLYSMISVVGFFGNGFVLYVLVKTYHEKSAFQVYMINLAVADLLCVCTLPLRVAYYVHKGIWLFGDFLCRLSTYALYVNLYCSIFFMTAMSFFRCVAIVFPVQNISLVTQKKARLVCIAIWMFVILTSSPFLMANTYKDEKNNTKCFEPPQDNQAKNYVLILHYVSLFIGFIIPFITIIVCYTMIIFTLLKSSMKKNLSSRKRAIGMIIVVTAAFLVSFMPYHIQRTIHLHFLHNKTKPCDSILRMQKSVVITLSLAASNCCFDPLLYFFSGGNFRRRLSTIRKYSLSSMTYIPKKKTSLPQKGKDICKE
Briefly: Binding affinity against leukotriene receptor (LTD4) from guinea pig lung parenchymal membranes using [3H]LTD4 as radio ligand. Type of assay: tissue-based, Lung parenchyma. A digest of the protocol:
(§1)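 Displacement of [3H]LTD4 from guinea pig lung parenchymal membranes; Ki is the mean of two experiments run in duplicate with separate batches, reported as pKi (-log Ki).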

The target in assay [2] is T1, Cysteinyl leukotriene receptor 1. Briefly: Binding affinity to the leukotriene receptor (LTD4) from guinea pig lung parenchymal membranes assayed using [3H]LTD4 as radioligand. Format: tissue-based, Lung parenchyma. An outline of the steps:
as §1

Assay [3] has as its system Cavia porcellus. The assay can be described thus: Effective dose against LTD4-induced bronchoconstriction in guinea pig after intravenous administration. Type of assay: functional. A digest of the protocol:
(§2)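 Conscious guinea pigs challenged with LTD4 ("dyspnea" model) after oral or intravenous dosing; percent protection from LTD4-induced dyspnea plotted against dose to derive ED50; po/iv ratio taken from the oral and intravenous ED50 values.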

Assay [4] deals with T2, Cysteinyl leukotriene receptor 1 (Cavia porcellus) (UniProt Q2NNR5).
T2 sequence (whole entry): T1 sequence (Q2NNR5 whole entry)
Briefly: Binding affinity against leukotriene receptor (LTE4) from guinea pig tracheal spirals. Format: tissue-based. An outline of the steps:
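Functional antagonism in isolated guinea pig tracheal spirals contracted with LTE4 as agonist; KB derived from concentration-response curves, n = number of curves.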

Assay [5] in a line: ED50 ratio of LTD4 peroral administration / LTD4 intravenous administration. Format: functional. An outline of the steps: as §2
Assay [6] has as its system Cavia porcellus. The assay can be described thus: Effective dose against LTD4-induced bronchoconstriction in guinea pig after peroral administration. The settings on record: po. Format: functional. A digest of the protocol: as §2

As usually defined, the Ki is a measure of affinity in units of concentration, obtained from inhibition or displacement. Lower therefore signals tighter binding. Turning to `C/C=C\c1cn(Cc2ccc(C(=O)NS(=O)(=O)c3ccccc3C)cc2OC)c2cc(C(=O)NCC(CC)CC)ccc12`, in assay [1], the inhibitory constant (Ki) was 50.1 nM.
Broadly, the ED50 is the dose that gives a 50% effect, or the effect in half of the subjects. A high value points to weaker potency. The term pKB denotes −log10 of the KB, conventionally taken in molar units. Consider `CCCn1cc(Cc2ccc(C(=O)NS(=O)(=O)c3ccccc3C)cc2OC)c2cc(C(=O)NCC(CC)CC)ccc21`, for which the affinity in assay [2], expressed as Ki, was 0.794 nM. The ED50 was 0.04 µmol/kg in the assay on Cavia porcellus [3] and 5.6 µmol/kg in the assay with Cavia porcellus [6]. Also, in assay [4], the pKB was 8.9. In assay [5], the Ratio came out at 137.
`CCC(CC)CNC(=O)c1ccc2c(c1)c(Cc1ccc(C(=O)NS(=O)(=O)c3ccccc3Br)cc1OC)cn2C` gave a Ki in assay [1] of 3.98 nM. For the same compound, the median effective dose (ED50) in the assay on Cavia porcellus [3] is 0.84 µmol/kg; in the assay with Cavia porcellus [6], 21.4 µmol/kg. In assay [4], the pKB was found to be 9.1. Moreover, the Ratio in assay [5] is recorded as 25.
In turn, `CCCCC(CC)CNC(=O)c1ccc2c(c1)c(Cc1ccc(C(=O)NS(=O)(=O)c3ccccc3C)cc1OC)cn2C` (stereo not drawn) had a Ki in assay [2] of 6.31 nM. The ED50 in the assay with Cavia porcellus [3] is 0.28 µmol/kg; with Cavia porcellus [6], 8.06 µmol/kg. The pKB in assay [4] was determined as 8.1. Besides, in assay [5], the Ratio stood at 29.
In assay [2], `CCC(CC)CNC(=O)c1ccc2c(c1)c(Cc1ccc(C(=O)NS(=O)(=O)c3ccccc3C)cc1OC)cn2Cc1ccccc1` showed an inhibition constant Ki of 1.26 nM. For the same compound, the pKB in assay [4] came to 8.3.
Take `CCCCN(CCCC)C(=O)c1ccc2c(c1)c(Cc1ccc(C(=O)NS(=O)(=O)c3ccccc3C)cc1OC)cn2C`: the Ki in assay [2] was 79.4 nM.
For the compound `COc1cc(C(=O)NS(=O)(=O)c2ccccc2C)ccc1Cn1cc(C)c2ccc(C(=O)NCC3CCCC3)cc21`, in assay [2], the Ki was 10 nM. Besides, the results for the ED50 in the assay with Cavia porcellus [3] and with Cavia porcellus [6] were 1.62 µmol/kg and about 30 µmol/kg, respectively. In addition, the pKB in assay [4] amounted to 8.9. The Ratio in assay [5] was about 20.
With `CCC(CC)CNC(=O)c1ccc2c(CC3CCCC3)cn(Cc3ccc(C(=O)NS(=O)(=O)c4ccccc4C)cc3OC)c2c1`, the affinity in assay [1], expressed as Ki, was 1 nM.
Turning to `C=CCn1cc(Cc2ccc(C(=O)NS(=O)(=O)c3ccccc3C)cc2OC)c2cc(C(=O)NCC3CCCC3)ccc21`, the affinity in assay [2], expressed as Ki, was 0.398 nM. Further, the results for the ED50 in the assay with Cavia porcellus [3] and in the assay on Cavia porcellus [6] were 0.03 µmol/kg and 9.9 µmol/kg, respectively. The compound also had a pKB in assay [4] of 8.3.
On to `CCCn1cc(Cc2ccc(C(=O)O)cc2OC)c2cc(C(=O)NCC(C)C)ccc21`, for which the Ki in assay [1] is 2510 nM.
`COc1cc(C(=O)NS(=O)(=O)c2ccccc2C)ccc1Cc1cn(C)c2ccc(C(=O)NCC3CCCC3)cc12`: the Ki in assay [2] is 3.16 nM. The ED50 in the assay with Cavia porcellus [3] was 0.69 µmol/kg. Moreover, in assay [4], the pKB was 8.4. The Ratio in assay [5] was found to be 28.
Compound `COc1cc(C(=O)NS(=O)(=O)c2ccccc2C)ccc1Cn1cc(C)c2ccc(NC(=O)CC3CCCC3)cc21` registered a pKB in assay [4] of 9.3. In the assay on Cavia porcellus [6], this compound came in with an ED50 of 0.3 µmol/kg.
`CCC(CC)CNC(=O)c1ccc2c(c1)c(Cc1ccc(C(=O)NS(=O)(=O)c3ccccc3C)cc1OC)cn2C(C)C` had a Ki in assay [2] of 0.501 nM. Besides, the ED50 in the assay on Cavia porcellus [3] was 0.02 µmol/kg; with Cavia porcellus [6], 4.7 µmol/kg. The same compound registered a pKB in assay [4] of 8.8. Besides, in assay [5], the Ratio came out at 300.
`CCc1cn(Cc2ccc(C(=O)NS(=O)(=O)c3ccccc3C)cc2OC)c2cc(C(=O)NCC(CC)CC)ccc12`: affinity in assay [2] was put at a Ki of 3.16 nM. In assay [4], this compound returned a pKB of 8.2.
As for `CCCC(C)CNC(=O)c1ccc2c(c1)c(Cc1ccc(C(=O)NS(=O)(=O)c3ccccc3C)cc1OC)cn2C` (stereo not drawn), affinity in assay [2] was put at a Ki of 6.31 nM. The pKB in assay [4] is 8.5.
In assay [1], `CCCn1cc(Cc2ccc(C(=O)NS(=O)(=O)c3ccccc3)cc2OC)c2cc(C(=O)NCC(CC)CC)ccc21` had a Ki of 3.98 nM. In assay [4], the pKB was 7.7.
As to `CCCC1CCN(C(=O)c2ccc3c(c2)c(Cc2ccc(C(=O)NS(=O)(=O)c4ccccc4C)cc2OC)cn3C)CC1`, the Ki in assay [2] is 100 nM.
In turn, `CCC(CC)CNC(=O)c1ccc2c(CC3CCCCC3)cn(Cc3ccc(C(=O)NS(=O)(=O)c4ccccc4C)cc3OC)c2c1` showed a Ki in assay [1] of 2.51 nM.
The compound `CCCCCC(C)CNC(=O)c1ccc2c(c1)c(Cc1ccc(C(=O)NS(=O)(=O)c3ccccc3C)cc1OC)cn2C` (stereo not drawn) gave a Ki in assay [2] of 10 nM.
For `CCC(CC)CNC(=O)c1ccc2c(CC(C)C)cn(Cc3ccc(C(=O)NS(=O)(=O)c4ccccc4C)cc3OC)c2c1`, the Ki in assay [1] was 6.31 nM. Also, in assay [4], the negative-log KB (pKB) came out at 8.2.
`COc1cc(C(=O)NS(=O)(=O)c2ccccc2C)ccc1Cc1cn(C)c2ccc(C(=O)N(C)CC(C)C)cc12` had a Ki in assay [2] of 63.1 nM.
The compound `COc1cc(C(=O)NS(=O)(=O)c2ccccc2C)ccc1Cc1cn(C)c2ccc(C(=O)NCC(C)(C)C)cc12` gave a Ki in assay [2] of 15.8 nM. The compound further had a pKB in assay [4] of 7.5.
In the case of `COc1cc(C(=O)NS(=O)(=O)c2ccccc2C)ccc1Cc1cn(C)c2ccc(NC(=O)CC3CCCC3)cc12`, the ED50 in the assay with Cavia porcellus [3] amounted to 0.02 µmol/kg; in the assay on Cavia porcellus [6], 0.41 µmol/kg. In assay [4], this compound yielded a pKB of 9.7. In addition, in assay [5], the Ratio was 22.
Compound `CCC(CC)CNC(=O)c1ccc2c(c1)c(Cc1ccc(C(=O)NS(=O)(=O)c3ccccc3Cl)cc1OC)cn2C` had a Ki in assay [1] of 6.31 nM.
`CCC(CC)CNC(=O)c1ccc2c(c1)c(Cc1ccc(C(=O)NS(=O)(=O)c3ccccc3C)cc1OC)cn2C1CCCC1` gave a Ki in assay [2] of 2.51 nM. This counts as single-digit nanomolar.
With `CCCn1cc(Cc2ccc(C(=O)NS(=O)(=O)c3ccccc3)cc2OC)c2cc(C(=O)NCC(C)C)ccc21`, the affinity in assay [1] corresponds to a Ki of 7.94 nM. Moreover, the pKB in assay [4] amounted to 7.6.
The compound `CCC(C)CNC(=O)c1ccc2c(c1)c(Cc1ccc(C(=O)NS(=O)(=O)c3ccccc3C)cc1OC)cn2C` (stereo not drawn) gave an inhibition constant (Ki) in assay [2] of 5.01 nM. Further, the median effective dose (ED50) with Cavia porcellus [3] is 1.39 µmol/kg; with Cavia porcellus [6] it was 20 µmol/kg. The same compound registered a pKB in assay [4] of 8.7. In addition, the Ratio in assay [5] is 14.
On to `CCCCC(CC)NC(=O)c1ccc2c(c1)c(Cc1ccc(C(=O)NS(=O)(=O)c3ccccc3C)cc1OC)cn2C` (stereo not drawn), for which the affinity in assay [2] corresponds to a Ki of 126 nM. In other words, the sub-micromolar range.
In the case of `CCC(CC)CNC(=O)c1ccc2c(C)cn(Cc3ccc(C(=O)NS(=O)(=O)c4ccccc4C)cc3OC)c2c1`, in assay [2], the Ki was 2.51 nM. In assay [4], this compound had a negative logarithm of the KB (pKB) of 8.4.
Take `CCC(CC)CNC(=O)c1ccc2ccn(Cc3ccc(C(=O)NS(=O)(=O)c4ccccc4C)cc3OC)c2c1`: the affinity in assay [2], expressed as Ki, was 12.6 nM.
With `CCCn1cc(Cc2ccc(C(=O)NS(=O)(=O)c3ccccc3C)cc2OC)c2cc(C(=O)NCC(C)C)ccc21`, the affinity in assay [2], expressed as Ki, was 2 nM. For the same compound, the 50% effective dose (ED50) was 0.07 µmol/kg with Cavia porcellus [3] and 31 µmol/kg in the assay on Cavia porcellus [6]. In assay [4], this compound came in with a pKB of 9.1. The Ratio in assay [5] was found to be 456.
`COc1cc(C(=O)NS(=O)(=O)c2ccccc2C)ccc1Cc1cn(C)c2ccc(C(=O)NCC(C)C)cc12`: the Ki in assay [1] is 6.31 nM. The compound further showed a pKB in assay [4] of 8.6. Further, in the assay with Cavia porcellus [6], the ED50 is over 30 µmol/kg.
In turn, `COc1cc(C(=O)NS(=O)(=O)c2ccccc2C)ccc1Cc1cn(C)c2ccc(C(=O)NCCC(C)C)cc12` gave a Ki in assay [2] of 15.8 nM.
In turn, `COc1cc(C(=O)NS(=O)(=O)c2ccccc2C)ccc1Cc1cn(C)c2ccc(C(=O)NC3CCCCC3)cc12` showed a Ki in assay [2] of 100 nM.
In assay [1], `CCC(CC)CNC(=O)c1ccc2c(CCc3ccccc3)cn(Cc3ccc(C(=O)NS(=O)(=O)c4ccccc4C)cc3OC)c2c1` gave a Ki of 25.1 nM.
With `COc1cc(C(=O)NS(=O)(=O)c2ccccc2C)ccc1Cc1cn(C)c2ccc(C(=O)NCCc3ccccc3)cc12`, in assay [2], the Ki is 79.4 nM.
`CCCc1cn(Cc2ccc(C(=O)NS(=O)(=O)c3ccccc3C)cc2OC)c2cc(C(=O)NCC(CC)CC)ccc12` gave a Ki in assay [1] of 1.26 nM. Also, the pKB in assay [4] is 8.8.
Consider `CCCCCCC(C)CNC(=O)c1ccc2c(c1)c(Cc1ccc(C(=O)NS(=O)(=O)c3ccccc3C)cc1OC)cn2C` (stereo not drawn), for which the Ki in assay [2] was 7.94 nM. The compound further gave a pKB in assay [4] of 7.5.
